In ChEMBL document CHEMBL3271935, “Synthesis and biological activity of some broad-spectrum N-acylphenyglycine cephalosporins” (1977) one finds MIC and ED50 data, which are given here for 5 compounds.

The structures appear in SMILES notation. Values after ≈ are worked out from the molar mass of the structure shown.

As a reminder, the MIC is the lowest concentration found to suppress growth.

Test [1] relates to Escherichia coli. Nature of the test: Antibacterial activity against Escherichia coli 12140 assessed as growth inhibition by two-fold agar dilution method. It counts as functional. In short, it runs like this:
(§1)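 MIC (μg/mL) by twofold agar dilution on Trypticase soy agar buffered to pH 6.0.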
On the technique in general: In agar dilution the substance is mixed into plates at graded concentrations.

A further test deals with Staphylococcus aureus. Nature of the test: Antibacterial activity against penicillin G resistant Staphylococcus aureus HH 127 assessed as growth inhibition by two-fold agar dilution method. It is filed as functional. In short, it runs like this:
(§2)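 Twofold agar dilution on Trypticase soy agar buffered to pH 6.0. MIC reported in μg/mL.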

The subject of test [2] is Pseudomonas aeruginosa. Nature of the test: Antibacterial activity against Pseudomonas aeruginosa 1063 assessed as growth inhibition. It counts as functional. In short, it runs like this: (§3)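 Broth MIC by the standard microtiter technique in unbuffered Mueller-Hinton broth.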
Test [3] concerns Pseudomonas aeruginosa. Nature of the test: Antibacterial activity against Pseudomonas aeruginosa 219 assessed as growth inhibition. It is filed as functional. The gist of the method: as §3
In test [4] the test system is Pseudomonas aeruginosa. Nature of the test: Antibacterial activity against Pseudomonas aeruginosa 1504 assessed as growth inhibition. It counts as functional. The gist of the method:
as §3

Test [5] concerns Escherichia coli. Nature of the test: Antibacterial activity against Escherichia coli 12140 infected in sc dosed mouse administered at 1 to 5 hrs measured for 3 days. It is filed as functional. To be noted: Escherichia coli, 12140, sc; read-out: PD50. In short, it runs like this: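 Mice infected intraperitoneally with about 2×10^3 organisms per mouse of E. coli 12140 culture diluted in 5% hog gastric mucin, giving uniformly lethal infection. Fourfold dilutions given subcutaneously in equally divided portions at 1 and 5 h postinfection, five groups per compound. Survivors observed 3 days. PD50 is total dose (mg/kg) protecting 50%, calculated by Litchfield–Wilcoxon method.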

Test [6] deals with Pseudomonas aeruginosa. Nature of the test: Antibacterial activity against Pseudomonas aeruginosa 647 assessed as growth inhibition. It counts as functional. The gist of the method: as §3
Test [7] relates to Pseudomonas aeruginosa. Nature of the test: Antibacterial activity against Pseudomonas aeruginosa 1042 assessed as growth inhibition. It is filed as functional. In short, it runs like this:
as §3

In the next test the test system is Morganella morganii. Nature of the test: Antibacterial activity against indole positive Proteus morganii 179 assessed as growth inhibition by two-fold agar dilution method. It is filed as functional. In short, it runs like this: as §1
A further test deals with Klebsiella aerogenes. Nature of the test: Antibacterial activity against Enterobacter aerogenes ATCC 13048 assessed as growth inhibition by two-fold agar dilution method. It counts as functional. In short, it runs like this: as §1
In test [8] the test system is Pseudomonas aeruginosa. Nature of the test: Antibacterial activity against Pseudomonas aeruginosa 1062 assessed as growth inhibition. It counts as functional. In short, it runs like this:
as §3

The next test deals with Salmonella paratyphi. Nature of the test: Antibacterial activity against Salmonella paratyphi ATCC 12176 assessed as growth inhibition by two-fold agar dilution method. It counts as functional, Salmonella enterica subsp. enterica serovar Paratyphi A. To be noted: Salmonella enterica. In short, it runs like this: as §2
In test [9] the test system is Pseudomonas aeruginosa. Nature of the test: Antibacterial activity against Pseudomonas aeruginosa HH 63 assessed as growth inhibition by two-fold agar dilution method. It counts as functional. In short, it runs like this: as §1
The subject of another test is Klebsiella pneumoniae. Nature of the test: Antibacterial activity against Klebsiella pneumoniae 4200 assessed as growth inhibition by two-fold agar dilution method. It is filed as functional. In short, it runs like this: as §1
For test [10], the system named is Pseudomonas aeruginosa. Nature of the test: Antibacterial activity against Pseudomonas aeruginosa 1106 assessed as growth inhibition. It counts as functional. The gist of the method:
as §3

The subject of test [11] is Pseudomonas aeruginosa. Nature of the test: Antibacterial activity against Pseudomonas aeruginosa 864 assessed as growth inhibition. It counts as functional. The gist of the method: as §3

As for `Cn1nnnc1SCC1=C(C(=O)[O-])N2C(=O)[C@@H](NC(=O)C(NC(=O)C3OC3C(=O)[O-])c3ccccc3)[C@H]2SC1.[Na+].[Na+]` (mixture of isomers), the MIC with Escherichia coli [1] was determined as 0.8 µg/mL; in the test on Staphylococcus aureus it was 6.3 µg/mL; with Pseudomonas aeruginosa [2] it was 500 µg/mL; in the test with Pseudomonas aeruginosa [3], 125 µg/mL; in the test on Pseudomonas aeruginosa [4], 63 µg/mL; with Pseudomonas aeruginosa [6], 63 µg/mL. In addition, the MIC in the test with Pseudomonas aeruginosa [7] turned out to be 63 µg/mL; with Morganella morganii, 0.4 µg/mL; in the test with Klebsiella aerogenes, 1.6 µg/mL; with Pseudomonas aeruginosa [8] it was 63 µg/mL; in the test on Salmonella paratyphi it was 1.6 µg/mL; with Pseudomonas aeruginosa [9], 50 µg/mL. For the same compound, the values for the MIC in the test on Klebsiella pneumoniae, with Pseudomonas aeruginosa [10] and in the test with Pseudomonas aeruginosa [11] were 0.8 µg/mL, 500 µg/mL and 500 µg/mL, respectively. Moreover, in the test on Escherichia coli [5], the ED50 amounted to 7 mg/kg.
As for `Cn1nnnc1SCC1=C(C(=O)[O-])N2C(=O)[C@@H](NC(=O)C(NC(=O)[C@@H]3O[C@@H]3C(=O)[O-])c3ccccc3)[C@H]2SC1.[Na+].[Na+]` (mixture of isomers), the MIC was 6.3 µg/mL in the test on Escherichia coli [1]; 12.5 µg/mL in the test with Staphylococcus aureus; greater than 500 µg/mL in the test on Pseudomonas aeruginosa [2]; 500 µg/mL in the test on Pseudomonas aeruginosa [3]; 500 µg/mL in the test on Pseudomonas aeruginosa [4]; greater than 500 µg/mL with Pseudomonas aeruginosa [6]. The MIC in the test with Pseudomonas aeruginosa [7] is greater than 500 µg/mL; with Morganella morganii it was 3.1 µg/mL; with Klebsiella aerogenes it was 12.5 µg/mL; in the test with Pseudomonas aeruginosa [8] it was greater than 500 µg/mL; with Salmonella paratyphi it was 6.3 µg/mL; in the test on Pseudomonas aeruginosa [9] it was 200 µg/mL. Also, the results for the minimum inhibitory concentration (MIC) with Klebsiella pneumoniae, in the test on Pseudomonas aeruginosa [10] and with Pseudomonas aeruginosa [11] were 3.1 µg/mL, greater than 500 µg/mL and 500 µg/mL, respectively. Besides, in the test on Escherichia coli [5], the ED50 came out at 35 mg/kg.
For `Cn1nnnc1SCC1=C(C(=O)[O-])N2C(=O)[C@@H](NC(=O)C(NC(=O)C3CCC(C(=O)[O-])O3)c3ccccc3)[C@H]2SC1.[Na+].[Na+]` (mixture of isomers), the minimum inhibitory concentration (MIC) with Escherichia coli [1] stood at 3.1 µg/mL; with Staphylococcus aureus, 3.1 µg/mL; with Pseudomonas aeruginosa [2], 250 µg/mL; with Pseudomonas aeruginosa [3] it was 125 µg/mL; in the test with Pseudomonas aeruginosa [4], 63 µg/mL; with Pseudomonas aeruginosa [6] it was 125 µg/mL. In addition, the MIC turned out to be 125 µg/mL in the test with Pseudomonas aeruginosa [7]; 1.6 µg/mL in the test on Morganella morganii; 3.1 µg/mL in the test with Klebsiella aerogenes; 125 µg/mL with Pseudomonas aeruginosa [8]; 3.1 µg/mL with Salmonella paratyphi; 100 µg/mL in the test on Pseudomonas aeruginosa [9]. The figures for the MIC in the test with Klebsiella pneumoniae, in the test on Pseudomonas aeruginosa [10] and in the test with Pseudomonas aeruginosa [11] were 1.6 µg/mL, 500 µg/mL and 500 µg/mL, respectively. For the same compound, in the test on Escherichia coli [5], the ED50 is 25 mg/kg.
In the case of `Cn1nnnc1SCC1=C(C(=O)[O-])N2C(=O)[C@@H](NC(=O)C(NC(=O)C3CO3)c3ccccc3)[C@H]2SC1.[Na+]` (mixture of isomers), the MIC in the test with Escherichia coli [1] is 12.5 µg/mL; in the test with Staphylococcus aureus it was 1.6 µg/mL; in the test with Pseudomonas aeruginosa [2] it was greater than 500 µg/mL; in the test with Pseudomonas aeruginosa [3] it was greater than 500 µg/mL; with Pseudomonas aeruginosa [4], 500 µg/mL; in the test on Pseudomonas aeruginosa [6], greater than 500 µg/mL. Moreover, the MIC is greater than 500 µg/mL in the test on Pseudomonas aeruginosa [7]; 3.1 µg/mL in the test on Morganella morganii; 12.5 µg/mL with Klebsiella aerogenes; greater than 500 µg/mL in the test on Pseudomonas aeruginosa [8]; 6.3 µg/mL with Salmonella paratyphi; 200 µg/mL in the test with Pseudomonas aeruginosa [9]. The results for the MIC in the test on Klebsiella pneumoniae, with Pseudomonas aeruginosa [10] and in the test on Pseudomonas aeruginosa [11] were 6.3 µg/mL, greater than 500 µg/mL and greater than 500 µg/mL, respectively. For the same compound, in the test on Escherichia coli [5], the ED50 was 45 mg/kg.
Turning to `CC1(C)S[C@@H]2[C@H](NC(=O)C(C(=O)O)c3ccccc3)C(=O)N2[C@H]1C(=O)O` (stereo not given in full) [CARBENICILLIN], the minimum inhibitory concentration (MIC) is 6.3 µg/mL (≈ 16.6 µM) with Escherichia coli [1]; 3.1 µg/mL (≈ 8.19 µM) in the test on Staphylococcus aureus; 63 µg/mL (≈ 166 µM) in the test with Pseudomonas aeruginosa [2]; 63 µg/mL (≈ 166 µM) in the test on Pseudomonas aeruginosa [3]; 63 µg/mL (≈ 166 µM) in the test with Pseudomonas aeruginosa [4]; 63 µg/mL (≈ 166 µM) with Pseudomonas aeruginosa [6]. The MIC came out at 63 µg/mL (≈ 166 µM) with Pseudomonas aeruginosa [7]; 0.8 µg/mL (≈ 2.11 µM) in the test with Morganella morganii; 12.5 µg/mL (≈ 33 µM) with Klebsiella aerogenes; 63 µg/mL (≈ 166 µM) with Pseudomonas aeruginosa [8]; 6.3 µg/mL (≈ 16.6 µM) with Salmonella paratyphi; 50 µg/mL (≈ 132 µM) in the test on Pseudomonas aeruginosa [9]. Further, the MIC in the test with Klebsiella pneumoniae is 6.3 µg/mL (≈ 16.6 µM); in the test with Pseudomonas aeruginosa [10], 125 µg/mL (≈ 330 µM); in the test with Pseudomonas aeruginosa [11], 500 µg/mL (≈ 1320 µM). In the test on Escherichia coli [5], the ED50 is 25 mg/kg.
